Measured values as given in ChEMBL document CHEMBL4373727, “Thienopyrimidinone Derivatives That Inhibit Bacterial tRNA (Guanine37-N1)-Methyltransferase (TrmD) by Restructuring the Active Site with a Tyrosine-Flipping Mechanism” (J Med Chem, 2019).
pIC50: −log10 of the molar value. Values after ≈ are worked out from the molar mass of the structure shown. Active and inactive are the calls of the source. The calls are words filed in the database; no cut-off is given here.

Legend:
[1] = system: Mycolicibacterium smegmatis; assay: Bactericidal activity against Mycolicibacterium smegmatis MC2 155 assessed as reduction in CFU at 1 to 4 times MIC90 incubated for 24 hrs; format: functional; conditions: MC2 155, 24 h, read-out: MBC99.9
[2] = system: Pseudomonas aeruginosa; assay: Bactericidal activity against Pseudomonas aeruginosa PA14 assessed as reduction in CFU at 1 to 4 times MIC90 incubated for 24 hrs; format: functional, organism-based
[3] = system: Staphylococcus aureus; assay: Bactericidal activity against methicillin-resistant Staphylococcus aureus ATCC 43300 assessed as reduction in CFU at 1 to 4 times MIC90 incubated for 24 hrs; format: functional; conditions: ATCC 43300, 24 h, read-out: MBC99.9
[4] = system: Mycobacterium tuberculosis; assay: Antibacterial activity against Mycobacterium tuberculosis ATCC 27294 incubated for 7 days by broth dilution method; format: functional; conditions: ATCC 27294, 168 h
Procedure, shortened: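 M. tuberculosis ATCC 27294 in complete 7H9 with 0.05% Tween 80, 0.5% glycerol and 10% ADC. Mid-log cells adjusted to OD600 0.1 and added 1:1 to 2-fold serial compound dilutions (highest 100 μM). Incubated 7 d at 37 °C with shaking at 80 rpm, then OD600 read. Isoniazid positive control. MIC50/MIC90 versus drug-free controls. Biological duplicates.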

[5] = system: Escherichia coli; assay: Antibacterial activity against Escherichia coli BW25113 incubated for 24 hrs by serial broth microdilution method; format: functional, organism-based
Procedure, shortened: (§1)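 Log-phase cultures from four colonies grown overnight at 37 °C, inoculated at ~5×10^5 cells/mL in cation-adjusted Mueller–Hinton broth with serially diluted compound. Grown 24 h at 37 °C, then OD600 read. MIC50/MIC90 are the concentrations giving 50%/90% growth inhibition relative to drug-free controls. Two independent experiments in duplicate.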

[6] = system: Klebsiella pneumoniae; assay: Bactericidal activity against Klebsiella pneumoniae ATCC 13883 assessed as reduction in CFU at 1 to 4 times MIC90 incubated for 24 hrs; format: functional, organism-based
[7] = system: Streptococcus pneumoniae; assay: Antibacterial activity against Streptococcus pneumoniae ATCC 49619 incubated for 24 hrs by serial broth microdilution method; format: functional; conditions: ATCC 49619, 24 h
Procedure, shortened: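 Cultured in MH medium plus 3% defibrinated sheep blood at 37 °C, 5% CO2. Log-phase inoculum ~5×10^5 cells/mL was exposed to serial compound dilutions for 24 h. MIC50/MIC90 are relative to drug-free controls. Two independent experiments in duplicate.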

[8] = system: Salmonella enteritidis; assay: Bactericidal activity against Salmonella enteritidis ATCC 13076 assessed as reduction in CFU at 1 to 4 times MIC90 incubated for 24 hrs; format: functional, Salmonella enterica subsp. enterica serovar Enteritidis; conditions: Salmonella enterica, ATCC 13076, 24 h; read-out: MBC99.9
[9] = system: Pseudomonas aeruginosa; assay: Antibacterial activity against Pseudomonas aeruginosa PA14 incubated for 24 hrs by serial broth microdilution method; format: functional, organism-based; procedure, shortened: as §1
[10] = system: Enterococcus faecalis; assay: Antibacterial activity against Enterococcus faecalis ATCC 51299 incubated for 24 hrs by serial broth microdilution method; format: functional, organism-based
Procedure, shortened: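 Broth microdilution in brain heart infusion broth, ~5×10^5 cells/mL log-phase inoculum, serial compound dilutions, 24 h at 37 °C, OD600 read-out. MIC50/MIC90 are the concentrations giving 50%/90% growth inhibition relative to drug-free controls. Two independent experiments in duplicate.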

[11] = system: Enterococcus faecalis; assay: Antibacterial activity against Enterococcus faecalis ATCC 51299 at 100 uM incubated for 24 hrs; format: functional, organism-based
Procedure, shortened: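 Single-concentration screen in brain heart infusion broth. Log-phase cells at ~5×10^5 cells/mL were grown with 100 μM compound for 24 h at 37 °C. Growth was read as OD600 and expressed as a percentage of untreated wells. DMSO and blank controls were included.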

[12] = system: Enterococcus faecalis; assay: Bactericidal activity against Enterococcus faecalis ATCC 51299 assessed as reduction in CFU at 1 to 4 times MIC90 incubated for 24 hrs; format: functional, organism-based
[13] = system: Mycobacterium tuberculosis; assay: Antibacterial activity against Mycobacterium tuberculosis ATCC 27294 at 100 uM incubated for 7 days; format: functional, organism-based
[14] = system: Escherichia coli; assay: Bactericidal activity against Escherichia coli BW25113 assessed as reduction in CFU at 1 to 4 times MIC90 incubated for 24 hrs; format: functional, organism-based
[15] = system: Acinetobacter baumannii; assay: Antibacterial activity against Acinetobacter baumannii ATCC 17961 incubated for 24 hrs by serial broth microdilution method; format: functional; conditions: ATCC 17961, 24 h; procedure, shortened: as §1
[16] = system: Mycolicibacterium smegmatis; assay: Antibacterial activity against Mycolicibacterium smegmatis MC2 155 at 100 uM incubated for 24 hrs; format: functional, organism-based
Procedure, shortened: (§2)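 Single-concentration growth screen: 100 μM test compound with log-phase bacteria at about 5×10^5 cells/mL. Incubation 24 h at 37 °C. Growth read by OD600 and given as percent of untreated control. MRSA was grown in cation-adjusted Mueller–Hinton broth. M. smegmatis was grown in complete Middlebrook 7H9. Ampicillin and kanamycin served as positive controls.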

[17] = system: Klebsiella pneumoniae; assay: Antibacterial activity against Klebsiella pneumoniae ATCC 13883 incubated for 24 hrs by serial broth microdilution method; format: functional, organism-based; procedure, shortened: as §1
[18] = system: Staphylococcus aureus; assay: Antibacterial activity against methicillin-resistant Staphylococcus aureus ATCC 43300 at 100 uM incubated for 24 hrs; format: functional, organism-based; procedure, shortened: as §2
[19] = system: Streptococcus pneumoniae; assay: Antibacterial activity against Streptococcus pneumoniae ATCC 49619 at 100 uM incubated for 24 hrs; format: functional, organism-based
Procedure, shortened: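 Single 100 μM screen in MH medium with 3% defibrinated sheep blood at 37 °C under 5% CO2, ~5×10^5 cells/mL, 24 h.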

[20] = system: Salmonella enteritidis; assay: Antibacterial activity against Salmonella enteritidis ATCC 13076 incubated for 24 hrs by serial broth microdilution method; format: functional, Salmonella enterica subsp. enterica serovar Enteritidis; conditions: Salmonella enterica, ATCC 13076, 24 h; procedure, shortened: as §1
[21] = system: Staphylococcus aureus; assay: Antibacterial activity against methicillin-resistant Staphylococcus aureus ATCC 43300 incubated for 24 hrs by serial broth microdilution method; format: functional; conditions: ATCC 43300, 24 h
Procedure, shortened: (§3)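 Growth read by OD600. MRSA in cation-adjusted Mueller–Hinton broth, M. smegmatis in complete 7H9. MIC50 and MIC90 are 50% and 90% growth inhibition versus drug-free controls. Two independent experiments, each in duplicate.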

[22] = system: Mycolicibacterium smegmatis; assay: Antibacterial activity against Mycolicibacterium smegmatis MC2 155 incubated for 24 hrs by serial broth microdilution method; format: functional; conditions: MC2 155, 24 h; procedure, shortened: as §3
[23] = system: Streptococcus pneumoniae; assay: Bactericidal activity against Streptococcus pneumoniae ATCC 49619 assessed as reduction in CFU at 1 to 4 times MIC90 incubated for 24 hrs; format: functional; conditions: ATCC 49619, 24 h, read-out: MBC99.9
[24] = system: Acinetobacter baumannii; assay: Bactericidal activity against Acinetobacter baumannii ATCC 17961 assessed as reduction in CFU at 1 to 4 times MIC90 incubated for 24 hrs; format: functional; conditions: ATCC 17961, 24 h, read-out: MBC99.9
[25] = target: T1, tRNA (guanine-N(1)-)-methyltransferase (Pseudomonas aeruginosa (strain ATCC 15692 / DSM 22644 / CIP 104116 / JCM14847 / LMG 12228 / 1C / PRS 101 / PAO1), UniProt Q9HXQ1); assay: Inhibition of Pseudomonas aeruginosa tRNA (guanine(37)-N1)-methyltransferase (Leu5 to Asp25 residues) expressed in Escherichia coli BL21 (DE3) Rosetta T1R cells assessed as reduction in S-adenosyl-L-homocysteine production preincubated for 15 mins followed by 1.5 uM of tRNALeu(CAG) substrate and SAM addition and measured after 45 mins by MTase-Glo assay
T1 sequence (Q9HXQ1 whole entry): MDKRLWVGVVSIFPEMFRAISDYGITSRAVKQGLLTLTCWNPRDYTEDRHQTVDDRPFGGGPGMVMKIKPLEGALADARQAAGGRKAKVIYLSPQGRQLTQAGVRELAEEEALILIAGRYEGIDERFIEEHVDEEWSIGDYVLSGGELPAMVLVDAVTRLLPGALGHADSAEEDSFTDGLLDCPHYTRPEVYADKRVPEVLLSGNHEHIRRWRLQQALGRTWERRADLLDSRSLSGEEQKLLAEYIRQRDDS
Procedure, shortened: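 MTase-Glo luminescence assay. 8 nM TrmD preincubated 15 min at ambient temperature with serially diluted inhibitor (0–500 μM) in 50 mM Tris-HCl pH 8.0, 80 mM NaCl, 1 mM MgCl2, 0.5 mM DTT, 0.01% Triton X-100. Reaction with 2 μM SAM and tRNALeu(CAG), 45 min at 37 °C. Detection 30 min in the dark, SAH read against a standard curve. IC50 by nonlinear regression. Two independent experiments in duplicate.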

In the case of `CCCCCCCCCCCCNCc1ccc(CNC(=O)c2csc3nc[nH]c(=O)c23)cc1`, the MBC [1] was 69 µM (≈ 33.3 µg/mL), the MBC99.9 [2] was “inactive” and the MBC [3] was 34 µM (≈ 16.4 µg/mL). For the same molecule, the MIC50 [4] was 44 µM (≈ 21.2 µg/mL), the MIC90 [4] was 88 µM (≈ 42.5 µg/mL) and the MIC50 [5] was “inactive”. For the same molecule, the MIC90 [5] was “inactive”, the MBC99.9 [6] was “inactive” and the MIC50 [7] was 62 µM (≈ 29.9 µg/mL). The MIC90 [7] was 74 µM (≈ 35.7 µg/mL), the MBC [8] was over 100 µM and the MIC50 [9] was “inactive”. For the same molecule, the MIC90 [9] was “inactive”, the MIC50 [10] was “inactive” and the MIC90 [10] was “inactive”. For the same molecule, the Activity [11] was “Active”, the MBC99.9 [12] was “inactive” and the Activity [13] was “Active”. For the same molecule, the MBC99.9 [14] was “inactive”, the MIC50 [15] was 75 µM (≈ 36.2 µg/mL) and the MIC90 [15] was 99 µM (≈ 47.8 µg/mL). The Activity [16] was “Active”, the MIC50 [17] was “inactive” and the MIC90 [17] was “inactive”. The Activity [18] was “Active”, the Activity [19] was “Active” and the MIC50 [20] was over 100 µM. The MIC90 [20] was over 100 µM, the MIC50 [21] was 5 µM (≈ 2.41 µg/mL) and the MIC90 [21] was 8.5 µM (≈ 4.1 µg/mL). The MIC50 [22] was 17 µM (≈ 8.21 µg/mL), the MIC90 [22] was 23 µM (≈ 11.1 µg/mL) and the MBC [23] was over 100 µM. The MBC [24] was over 100 µM and the pIC50 [25] was 6.42.
